Data set [1] can be described thus: AUC in mouse at 3 mg/kg, iv and 10 mg/kg, po. Format: ADME, organism-based. As to conditions: plasma.
The test system of data set [2] is Liver. Put plainly: Half life in mouse liver microsomes assessed as formation of oxidation product and glucuronide conjugate. It is filed as ADME, Microsome. Put shortly:
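Mouse liver microsomes run under combined phase I oxidation and phase II glucuronide conjugation; half-life reported in minutes.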
For orientation: Liver microsomes are vesicles of endoplasmic reticulum, rich in cytochrome P450 enzymes.

A short description of data set [3]: Half life in mouse at 10 mg/kg, po. It is filed as ADME, organism-based. Details: dose 10 mg/kg, route oral. The settings on record: in vivo.
In data set [4] the target is T1, Nitric oxide synthase, inducible (Mus musculus, UniProt P29477).
T1 sequence (P29477 whole entry): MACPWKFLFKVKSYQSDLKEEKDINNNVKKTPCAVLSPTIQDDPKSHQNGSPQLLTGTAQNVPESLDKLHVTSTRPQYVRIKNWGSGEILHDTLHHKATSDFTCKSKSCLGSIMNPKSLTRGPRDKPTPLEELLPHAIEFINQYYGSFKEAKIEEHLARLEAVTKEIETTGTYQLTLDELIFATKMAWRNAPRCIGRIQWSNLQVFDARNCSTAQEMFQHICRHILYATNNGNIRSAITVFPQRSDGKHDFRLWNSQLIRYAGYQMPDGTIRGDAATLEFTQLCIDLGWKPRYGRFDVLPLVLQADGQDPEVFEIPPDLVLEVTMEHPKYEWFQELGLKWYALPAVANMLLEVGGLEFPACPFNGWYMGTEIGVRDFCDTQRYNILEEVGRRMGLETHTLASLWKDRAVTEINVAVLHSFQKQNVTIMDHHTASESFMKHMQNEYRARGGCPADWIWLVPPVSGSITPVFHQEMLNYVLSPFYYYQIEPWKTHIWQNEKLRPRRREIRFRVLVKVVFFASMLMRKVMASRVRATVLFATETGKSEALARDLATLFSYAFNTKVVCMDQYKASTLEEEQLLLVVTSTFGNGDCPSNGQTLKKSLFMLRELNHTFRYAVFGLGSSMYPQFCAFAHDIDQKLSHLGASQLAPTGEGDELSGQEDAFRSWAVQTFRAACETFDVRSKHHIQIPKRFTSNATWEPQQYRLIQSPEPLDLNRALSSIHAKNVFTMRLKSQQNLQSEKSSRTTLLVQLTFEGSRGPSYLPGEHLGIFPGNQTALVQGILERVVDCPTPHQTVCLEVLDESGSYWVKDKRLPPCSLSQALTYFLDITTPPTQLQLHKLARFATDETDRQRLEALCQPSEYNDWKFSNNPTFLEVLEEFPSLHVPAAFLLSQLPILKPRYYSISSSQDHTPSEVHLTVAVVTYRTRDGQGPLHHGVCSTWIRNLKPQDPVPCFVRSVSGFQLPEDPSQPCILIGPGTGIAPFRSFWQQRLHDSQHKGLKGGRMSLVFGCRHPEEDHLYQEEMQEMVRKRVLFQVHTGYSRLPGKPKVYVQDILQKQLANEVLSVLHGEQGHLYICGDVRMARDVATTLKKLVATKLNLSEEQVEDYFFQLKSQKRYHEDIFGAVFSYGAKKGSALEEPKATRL
Put plainly: Inhibition of mouse iNOS expressed in HEK293 cells assessed as inhibition of nitric oxide production after 18 hrs using 2,3-diaminonaphthalene by fluorescence assay. It is filed as cell-based. In short, it runs like this: (§1)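 HEK293 cells grown to ~70% confluence in DMEM/10% FBS with pen/strep, transiently transfected with 10 μg human or murine iNOS plasmid plus Fugene 6 for 4 h at 37 °C, 10% CO2. Cells replated at 5e5 cells/mL and dosed with compound at once; 1400W (100 μM final) as positive control. After 18 h, DAN (10 μg/mL final) in HCl (0.1 N final) added for 20 min at room temperature. Fluorescence read after NaOH (0.12 N final).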

The target in data set [5] is Nitric oxide synthase 1 (Homo sapiens, UniProt P29475). Description: Inhibition of human nNOS expressed in HEK293 cells assessed as inhibition ionomycin induced nitric oxide production incubated for 24 hrs measured after 18 hrs of ionomycin challenge using 2,3-diaminonaphthalene by fluorescence assay. Format: cell-based. In short, it runs like this: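 HEK293 cells transfected for 4 h at 37 °C with human nNOS (10 μg) or human eNOS (15 μg) plasmid (Fugene 6, 3:1). Cells replated at 5e5 cells/mL and dosed with compound at once; SEITU (100 μM final) as positive control. After 24 h, cells activated with A23187 (83 nM final) for eNOS or ionomycin (30 μM final) for nNOS. NO read 18 h later as nitrite-DAN fluorescence.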
Chain of Nitric oxide synthase 1 (P29475 whole entry): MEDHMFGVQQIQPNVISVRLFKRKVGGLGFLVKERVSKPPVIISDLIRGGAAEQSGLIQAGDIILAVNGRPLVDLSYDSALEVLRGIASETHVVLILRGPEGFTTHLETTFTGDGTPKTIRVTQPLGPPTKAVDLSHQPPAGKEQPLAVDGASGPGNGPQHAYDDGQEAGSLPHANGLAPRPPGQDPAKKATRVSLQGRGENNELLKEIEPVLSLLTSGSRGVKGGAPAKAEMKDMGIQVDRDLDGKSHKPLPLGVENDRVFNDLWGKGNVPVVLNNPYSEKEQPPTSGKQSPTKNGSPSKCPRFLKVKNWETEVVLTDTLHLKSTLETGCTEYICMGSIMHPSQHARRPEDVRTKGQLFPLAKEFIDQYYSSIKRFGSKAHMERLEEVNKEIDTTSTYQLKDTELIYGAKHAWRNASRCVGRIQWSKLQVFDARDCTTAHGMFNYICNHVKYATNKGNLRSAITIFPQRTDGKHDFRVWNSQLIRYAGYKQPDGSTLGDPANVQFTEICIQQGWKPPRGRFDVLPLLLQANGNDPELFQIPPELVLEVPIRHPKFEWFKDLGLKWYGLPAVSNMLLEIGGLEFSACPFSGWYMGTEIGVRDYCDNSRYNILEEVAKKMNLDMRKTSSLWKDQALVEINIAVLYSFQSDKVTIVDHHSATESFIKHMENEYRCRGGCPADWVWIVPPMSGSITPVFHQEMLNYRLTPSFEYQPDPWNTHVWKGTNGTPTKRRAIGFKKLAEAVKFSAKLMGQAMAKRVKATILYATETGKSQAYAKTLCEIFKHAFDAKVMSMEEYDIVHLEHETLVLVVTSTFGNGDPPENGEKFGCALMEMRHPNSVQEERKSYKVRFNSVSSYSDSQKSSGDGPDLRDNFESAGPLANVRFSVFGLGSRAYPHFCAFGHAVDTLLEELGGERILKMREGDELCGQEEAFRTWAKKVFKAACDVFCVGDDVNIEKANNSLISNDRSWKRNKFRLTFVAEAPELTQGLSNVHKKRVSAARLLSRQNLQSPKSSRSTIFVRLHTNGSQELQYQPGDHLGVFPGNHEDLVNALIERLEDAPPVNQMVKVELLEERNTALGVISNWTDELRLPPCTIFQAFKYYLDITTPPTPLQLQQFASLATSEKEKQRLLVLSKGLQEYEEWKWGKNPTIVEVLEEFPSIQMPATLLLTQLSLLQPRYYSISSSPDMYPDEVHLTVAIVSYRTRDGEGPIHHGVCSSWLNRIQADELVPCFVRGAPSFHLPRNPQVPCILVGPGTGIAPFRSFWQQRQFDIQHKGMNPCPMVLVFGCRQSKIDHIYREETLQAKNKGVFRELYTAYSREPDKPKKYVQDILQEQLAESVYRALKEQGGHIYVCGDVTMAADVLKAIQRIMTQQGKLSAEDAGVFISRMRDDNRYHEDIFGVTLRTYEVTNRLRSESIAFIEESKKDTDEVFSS

In data set [6] the target is Nitric oxide synthase, inducible (Homo sapiens, UniProt P35228). Description: Inhibition of human iNOS expressed in HEK293 cells assessed as inhibition of nitric oxide production after 18 hrs using 2,3-diaminonaphthalene by fluorescence assay. It is filed as cell-based. In short, it runs like this: as §1
Chain of Nitric oxide synthase, inducible (Homo sapiens, UniProt P35228) (P35228 whole entry): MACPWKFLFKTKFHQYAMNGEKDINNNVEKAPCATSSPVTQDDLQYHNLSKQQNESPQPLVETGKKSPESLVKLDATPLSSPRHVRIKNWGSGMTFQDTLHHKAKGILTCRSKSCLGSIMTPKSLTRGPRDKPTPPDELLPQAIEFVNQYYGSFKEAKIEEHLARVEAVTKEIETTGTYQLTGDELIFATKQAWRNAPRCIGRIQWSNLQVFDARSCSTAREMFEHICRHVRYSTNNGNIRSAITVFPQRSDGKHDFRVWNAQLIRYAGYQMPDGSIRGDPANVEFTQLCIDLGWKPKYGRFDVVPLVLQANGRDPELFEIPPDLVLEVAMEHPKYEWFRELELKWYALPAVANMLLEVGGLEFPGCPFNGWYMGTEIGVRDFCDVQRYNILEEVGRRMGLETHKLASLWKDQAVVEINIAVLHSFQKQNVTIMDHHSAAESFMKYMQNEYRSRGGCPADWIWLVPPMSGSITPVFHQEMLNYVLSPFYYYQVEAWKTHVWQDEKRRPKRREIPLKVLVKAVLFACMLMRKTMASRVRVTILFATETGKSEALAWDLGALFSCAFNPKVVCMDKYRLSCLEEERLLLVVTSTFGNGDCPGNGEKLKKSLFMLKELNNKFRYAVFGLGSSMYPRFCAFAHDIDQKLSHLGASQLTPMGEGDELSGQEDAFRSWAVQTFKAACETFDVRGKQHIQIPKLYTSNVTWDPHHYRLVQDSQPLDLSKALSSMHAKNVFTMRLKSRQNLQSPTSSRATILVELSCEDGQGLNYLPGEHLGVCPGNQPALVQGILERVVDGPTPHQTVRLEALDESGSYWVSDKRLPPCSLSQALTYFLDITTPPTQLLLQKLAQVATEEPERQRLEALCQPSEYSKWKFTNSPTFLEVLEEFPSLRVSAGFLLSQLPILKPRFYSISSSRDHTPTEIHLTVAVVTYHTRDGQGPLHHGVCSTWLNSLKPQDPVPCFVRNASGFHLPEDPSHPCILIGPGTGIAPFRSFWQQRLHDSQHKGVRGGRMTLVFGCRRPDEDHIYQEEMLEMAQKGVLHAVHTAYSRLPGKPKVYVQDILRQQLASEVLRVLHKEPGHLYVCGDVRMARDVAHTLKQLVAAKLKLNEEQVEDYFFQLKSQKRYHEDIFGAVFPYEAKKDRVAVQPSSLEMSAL
Data set [7] addresses Cytochrome P450 2C9 (Homo sapiens, UniProt P11712). Put plainly: Inhibition of human CYP2C9. Format: ADME.
For data set [8], the target named is T2, Cytochrome P450 2D6 (Homo sapiens, UniProt P10635). Description: Inhibition of human CYP2D6. Format: ADME.
T2 sequence (P10635 whole entry): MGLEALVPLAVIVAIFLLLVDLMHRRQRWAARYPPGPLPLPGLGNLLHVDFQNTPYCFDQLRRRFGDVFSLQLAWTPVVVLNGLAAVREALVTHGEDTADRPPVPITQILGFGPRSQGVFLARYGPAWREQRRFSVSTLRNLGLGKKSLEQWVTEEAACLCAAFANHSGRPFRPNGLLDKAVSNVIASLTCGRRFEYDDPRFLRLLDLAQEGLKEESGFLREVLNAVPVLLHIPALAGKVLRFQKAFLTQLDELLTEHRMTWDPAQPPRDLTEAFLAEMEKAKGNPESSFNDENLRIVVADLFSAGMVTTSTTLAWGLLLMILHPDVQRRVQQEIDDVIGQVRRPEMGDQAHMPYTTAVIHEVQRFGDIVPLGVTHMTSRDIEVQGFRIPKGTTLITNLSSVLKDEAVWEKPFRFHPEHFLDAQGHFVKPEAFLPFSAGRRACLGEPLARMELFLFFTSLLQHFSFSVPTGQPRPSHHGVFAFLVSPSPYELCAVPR
Data set [9] concerns the target T2, Cytochrome P450 2D6. Put plainly: Inhibition of human CYP2D6 at >100 uM. Format: ADME.
Data set [10] concerns the target Cytochrome P450 2C19 (Homo sapiens, UniProt P33261). Description: Inhibition of human CYP2C19. Format: ADME.

Chain of Cytochrome P450 2C19 (P33261 whole entry): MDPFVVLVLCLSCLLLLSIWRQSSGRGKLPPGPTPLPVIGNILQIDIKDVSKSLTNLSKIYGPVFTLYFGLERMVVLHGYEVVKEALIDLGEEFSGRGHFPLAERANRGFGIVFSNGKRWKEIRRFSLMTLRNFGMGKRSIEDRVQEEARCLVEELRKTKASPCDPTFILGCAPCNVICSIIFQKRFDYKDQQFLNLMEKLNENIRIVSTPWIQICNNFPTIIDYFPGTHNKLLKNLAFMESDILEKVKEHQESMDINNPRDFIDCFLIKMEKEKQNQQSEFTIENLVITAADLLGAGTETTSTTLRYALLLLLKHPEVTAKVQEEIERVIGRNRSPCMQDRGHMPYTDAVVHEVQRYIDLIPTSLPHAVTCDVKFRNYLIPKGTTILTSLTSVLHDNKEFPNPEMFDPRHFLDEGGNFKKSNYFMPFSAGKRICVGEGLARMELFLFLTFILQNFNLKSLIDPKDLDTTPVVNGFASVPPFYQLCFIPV
Chain of Cytochrome P450 2C9 (P11712 whole entry): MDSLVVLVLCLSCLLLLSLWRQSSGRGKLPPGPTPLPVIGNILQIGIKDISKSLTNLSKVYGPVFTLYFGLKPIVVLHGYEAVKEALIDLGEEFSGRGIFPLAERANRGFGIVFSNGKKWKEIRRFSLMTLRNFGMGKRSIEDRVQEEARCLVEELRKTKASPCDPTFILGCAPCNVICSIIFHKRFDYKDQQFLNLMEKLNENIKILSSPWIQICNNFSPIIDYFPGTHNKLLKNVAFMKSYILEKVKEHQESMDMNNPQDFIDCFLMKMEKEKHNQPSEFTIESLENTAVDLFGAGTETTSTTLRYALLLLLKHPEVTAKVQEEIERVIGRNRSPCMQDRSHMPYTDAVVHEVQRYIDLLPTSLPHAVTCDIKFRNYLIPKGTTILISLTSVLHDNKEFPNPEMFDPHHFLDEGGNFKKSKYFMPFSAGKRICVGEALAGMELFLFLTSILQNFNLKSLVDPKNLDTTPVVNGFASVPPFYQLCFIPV

As usually defined, the AUC is concentration integrated over time. For orientation: half-life means the time needed for the level to fall by half in the phase considered. Higher therefore signals slow loss. By EC50 is commonly meant the concentration giving half of the maximal effect. In the case of `CC(C)Cc1nc2ccccc2n1Cc1cc(=O)[nH]c2c(F)c(F)ccc12`, the exposure (AUC) in [1] was 13300 ng·h/mL. Further, the t1/2 in data set [2] is 1.83 h. The molecule also showed a half-life in [3] of 5.2 h. For the same molecule, the EC50 in data set [4] turned out to be 3.1 µM; in data set [5] it was 0.69 µM; in [6] it was 0.38 µM.
Take `O=c1cc(Cn2c(C3CCC3)nc3nccnc32)c2cccc(F)c2[nH]1`: the AUC in [1] worked out at 25000 ng·h/mL. Also, the EC50 in data set [7] is above 60 µM; in [8], above 100 µM; in data set [4], 1.3 µM; in data set [5], 4.6 µM; in [6], 0.19 µM; in [10], above 60 µM. Further, in data set [2], the t1/2 was above 2 h. Also, the half-life in data set [3] was 3.1 h. In data set [9], the “inhibition (INH)” value is below 50%.
The molecule `CC(C)Cc1nc2nccnc2n1Cc1cc(=O)[nH]c2c(F)c(F)ccc12` gave an exposure (AUC) in [1] of 11000 ng·h/mL. The EC50 was 29 µM in data set [7]; above 100 µM in [8]; 0.44 µM in data set [4]; 0.3 µM in data set [5]; 0.088 µM in data set [6]; above 60 µM in [10]. Moreover, the t1/2 in data set [2] was 0.783 h. The molecule further had a half-life in data set [3] of 1.8 h. In addition, the “inhibition (INH)” value in [9] was below 50%.
Regarding `O=c1cc(Cn2c(C3CC(F)(F)C3)nc3nccnc32)c2cccc(F)c2[nH]1`, the area under the curve (AUC) in data set [1] was found to be 15000 ng·h/mL. Besides, the concentration giving a half-maximal response (EC50) in data set [7] is 22 µM; in data set [8], above 100 µM; in data set [4], 3.3 µM; in data set [5], 3 µM; in [6] it was 0.22 µM; in data set [10], 27 µM. Further, in data set [2], the t1/2 is above 2 h. The same molecule gave a half-life in data set [3] of 2.3 h. The “inhibition (INH)” value in [9] is below 50%.
For `O=c1cc(Cn2c(C3CCC3)nc3nccnc32)c2ccc(F)c(F)c2[nH]1`, the 50% effective concentration (EC50) is above 60 µM in data set [7]; above 100 µM in data set [8]; 0.43 µM in [4]; 0.3 µM in data set [5]; 0.091 µM in [6]; above 38 µM in data set [10]. The t1/2 in data set [2] was above 2 h. This molecule had a half-life in data set [3] of 2.3 h. Also, the “inhibition (INH)” value in data set [9] was below 50%.

Values taken from ChEMBL document CHEMBL1800057, “Discovery of dual inducible/neuronal nitric oxide synthase (iNOS/nNOS) inhibitor development candidate 4-((2-cyclobutyl-1H-imidazo[4,5-b]pyrazin-1-yl)methyl)-7,8-difluoroquinolin-2(1H)-one (KD7332) part 2: identification of a novel, potent, and selective series of benzimidazole-quinolinone …” (J Med Chem, 2010).
